Data published in ChEMBL document CHEMBL4689842, “EUbOPEN Chemogenomics Library wave 1” (2021).

Tested on: HEK-293T
Experiment: Multiplex assay against HEK293T;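 on Population Tubulin-Different-Phenotype (%): share of the cells with healthy nuclei that show this phenotype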
Assay type: toxicity, cell-based
Conditions: human
In short: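 Imaging took place on a CQ1 microscope at 37°C and 5% CO2 once compound had been added to live cells stained at seeding with Hoechst33342, BioTracker Green Microtubule Cytoskeleton Dye, MitoTracker Red and Annexin V Alexa Fluor 680. CellPathfinder machine-learning gating classed cells as Hoechst high-intensity objects or normal cells, classed normal cells as having healthy, pyknosed or fragmented nuclei, and classed pyknosed cells as mitotic or apoptotic. Tubulin, mitochondrial-mass and membrane-permeability phenotypes are per cents of the healthy-nucleus cells.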

[1] = 12 h, 1 µM, compound concentration 1 uM, replicate 1
[2] = 12 h, 1 µM, compound concentration 1 uM, replicate 2
[3] = 12 h, 10 µM, compound concentration 10 uM, replicate 1
[4] = 12 h, 10 µM, compound concentration 10 uM, replicate 2
[5] = 24 h, 1 µM, compound concentration 1 uM, replicate 1
[6] = 24 h, 1 µM, compound concentration 1 uM, replicate 2
[7] = 24 h, 10 µM, compound concentration 10 uM, replicate 1
[8] = 24 h, 10 µM, compound concentration 10 uM, replicate 2
[9] = 48 h, 1 µM, compound concentration 1 uM, replicate 1
[10] = 48 h, 1 µM, compound concentration 1 uM, replicate 2
[11] = 48 h, 10 µM, compound concentration 10 uM, replicate 1
[12] = 48 h, 10 µM, compound concentration 10 uM, replicate 2

## COc1cc(N2CCN(C)CC2)ccc1Nc1ncc2c(n1)N(C)c1ccccc1C(=O)N2C
[1]
  Population Apoptotic (%): 46%
  Population Fragmented Nuclei (%): 8%
  Population Healthy Nuclei (%): 45%
  Population Hoechst High Intensity Objects (%): 6%
  Population Membrane Permeable-Phenotype (%): 1%
  Population Mitochondria Different-Phenotype (%): 90%
  Population Mitotic Cells (%): 53%
  Population Normal (%): 93%
  Population Pyknosed Nuclei (%): 45%
  Population Tubulin-Different-Phenotype (%): 40%
  Total Cell Count: 359
[2]
  Population Apoptotic (%): 18%
  Population Fragmented Nuclei (%): 3%
  Population Healthy Nuclei (%): 37%
  Population Hoechst High Intensity Objects (%): 3%
  Population Membrane Permeable-Phenotype (%): 6%
  Population Mitochondria Different-Phenotype (%): 42%
  Population Mitotic Cells (%): 82%
  Population Normal (%): 96%
  Population Pyknosed Nuclei (%): 58%
  Population Tubulin-Different-Phenotype (%): 23%
  Total Cell Count: 176
[3]
  Population Apoptotic (%): 62%
  Population Fragmented Nuclei (%): 12%
  Population Healthy Nuclei (%): 17%
  Population Hoechst High Intensity Objects (%): 13%
  Population Membrane Permeable-Phenotype (%): 23%
  Population Mitochondria Different-Phenotype (%): 92%
  Population Mitotic Cells (%): 37%
  Population Normal (%): 86%
  Population Pyknosed Nuclei (%): 70%
  Population Tubulin-Different-Phenotype (%): 84%
  Total Cell Count: 172
[4]
  Population Apoptotic (%): 58%
  Population Fragmented Nuclei (%): 8%
  Population Healthy Nuclei (%): 15%
  Population Hoechst High Intensity Objects (%): 6%
  Population Membrane Permeable-Phenotype (%): 7%
  Population Mitochondria Different-Phenotype (%): 96%
  Population Mitotic Cells (%): 41%
  Population Normal (%): 93%
  Population Pyknosed Nuclei (%): 76%
  Population Tubulin-Different-Phenotype (%): 100%
  Total Cell Count: 190
[5]
  Population Apoptotic (%): 38%
  Population Fragmented Nuclei (%): 4%
  Population Healthy Nuclei (%): 58%
  Population Hoechst High Intensity Objects (%): 6%
  Population Membrane Permeable-Phenotype (%): 1%
  Population Mitochondria Different-Phenotype (%): 75%
  Population Mitotic Cells (%): 61%
  Population Normal (%): 93%
  Population Pyknosed Nuclei (%): 37%
  Population Tubulin-Different-Phenotype (%): 26%
  Total Cell Count: 423
[6]
  Population Apoptotic (%): 9%
  Population Fragmented Nuclei (%): 5%
  Population Healthy Nuclei (%): 48%
  Population Hoechst High Intensity Objects (%): 2%
  Population Membrane Permeable-Phenotype (%): 7%
  Population Mitochondria Different-Phenotype (%): 40%
  Population Mitotic Cells (%): 90%
  Population Normal (%): 97%
  Population Pyknosed Nuclei (%): 45%
  Population Tubulin-Different-Phenotype (%): 22%
  Total Cell Count: 225
[7]
  Population Apoptotic (%): 69%
  Population Fragmented Nuclei (%): 9%
  Population Healthy Nuclei (%): 19%
  Population Hoechst High Intensity Objects (%): 10%
  Population Membrane Permeable-Phenotype (%): 13%
  Population Mitochondria Different-Phenotype (%): 96%
  Population Mitotic Cells (%): 30%
  Population Normal (%): 89%
  Population Pyknosed Nuclei (%): 71%
  Population Tubulin-Different-Phenotype (%): 93%
  Total Cell Count: 170
[8]
  Population Apoptotic (%): 76%
  Population Fragmented Nuclei (%): 7%
  Population Healthy Nuclei (%): 20%
  Population Hoechst High Intensity Objects (%): 5%
  Population Membrane Permeable-Phenotype (%): 2%
  Population Mitochondria Different-Phenotype (%): 94%
  Population Mitotic Cells (%): 23%
  Population Normal (%): 94%
  Population Pyknosed Nuclei (%): 72%
  Population Tubulin-Different-Phenotype (%): 97%
  Total Cell Count: 195
[9]
  Population Apoptotic (%): 36%
  Population Fragmented Nuclei (%): 8%
  Population Healthy Nuclei (%): 71%
  Population Hoechst High Intensity Objects (%): 8%
  Population Membrane Permeable-Phenotype (%): 1%
  Population Mitochondria Different-Phenotype (%): 23%
  Population Mitotic Cells (%): 63%
  Population Normal (%): 91%
  Population Pyknosed Nuclei (%): 19%
  Population Tubulin-Different-Phenotype (%): 11%
  Total Cell Count: 613
[10]
  Population Apoptotic (%): 18%
  Population Fragmented Nuclei (%): 6%
  Population Healthy Nuclei (%): 72%
  Population Hoechst High Intensity Objects (%): 2%
  Population Membrane Permeable-Phenotype (%): 6%
  Population Mitochondria Different-Phenotype (%): 7%
  Population Mitotic Cells (%): 81%
  Population Normal (%): 97%
  Population Pyknosed Nuclei (%): 20%
  Population Tubulin-Different-Phenotype (%): 16%
  Total Cell Count: 357
[11]
  Population Apoptotic (%): 69%
  Population Fragmented Nuclei (%): 16%
  Population Healthy Nuclei (%): 33%
  Population Hoechst High Intensity Objects (%): 15%
  Population Membrane Permeable-Phenotype (%): 3%
  Population Mitochondria Different-Phenotype (%): 100%
  Population Mitotic Cells (%): 30%
  Population Normal (%): 84%
  Population Pyknosed Nuclei (%): 49%
  Population Tubulin-Different-Phenotype (%): 91%
  Total Cell Count: 210
[12]
  Population Apoptotic (%): 70%
  Population Fragmented Nuclei (%): 11%
  Population Healthy Nuclei (%): 28%
  Population Hoechst High Intensity Objects (%): 10%
  Population Membrane Permeable-Phenotype (%): 1%
  Population Mitochondria Different-Phenotype (%): 96%
  Population Mitotic Cells (%): 29%
  Population Normal (%): 89%
  Population Pyknosed Nuclei (%): 59%
  Population Tubulin-Different-Phenotype (%): 94%
  Total Cell Count: 211

## CCOc1cc(C(=O)N2CCC(N3CCN(C)CC3)CC2)ccc1Nc1ncc2c(n1)N(C1CCCC1)c1ccccc1C(=O)N2C
[1]
  Population Apoptotic (%): 61%
  Population Fragmented Nuclei (%): 16%
  Population Hoechst High Intensity Objects (%): 18%
  Population Membrane Permeable-Phenotype (%): 5%
  Population Mitochondria Different-Phenotype (%): 93%
  Population Mitotic Cells (%): 38%
  Population Normal (%): 81%
  Population Pyknosed Nuclei (%): 57%
  Population Tubulin-Different-Phenotype (%): 81%
  Total Cell Count: 371
[2]
  Population Apoptotic (%): 60%
  Population Fragmented Nuclei (%): 4%
  Population Healthy Nuclei (%): 25%
  Population Hoechst High Intensity Objects (%): 5%
  Population Membrane Permeable-Phenotype (%): 9%
  Population Mitochondria Different-Phenotype (%): 88%
  Population Mitotic Cells (%): 39%
  Population Normal (%): 94%
  Population Pyknosed Nuclei (%): 70%
  Population Tubulin-Different-Phenotype (%): 79%
  Total Cell Count: 178
[3]
  Population Apoptotic (%): 83%
  Population Fragmented Nuclei (%): 8%
  Population Healthy Nuclei (%): 12%
  Population Hoechst High Intensity Objects (%): 15%
  Population Mitochondria Different-Phenotype (%): 95%
  Population Mitotic Cells (%): 16%
  Population Normal (%): 84%
  Population Pyknosed Nuclei (%): 79%
  Population Tubulin-Different-Phenotype (%): 60%
  Total Cell Count: 215
[4]
  Population Apoptotic (%): 92%
  Population Fragmented Nuclei (%): 5%
  Population Healthy Nuclei (%): 6%
  Population Hoechst High Intensity Objects (%): 7%
  Population Membrane Permeable-Phenotype (%): 0%
  Population Mitochondria Different-Phenotype (%): 100%
  Population Mitotic Cells (%): 7%
  Population Normal (%): 92%
  Population Pyknosed Nuclei (%): 88%
  Population Tubulin-Different-Phenotype (%): 16%
  Total Cell Count: 216
[5]
  Population Apoptotic (%): 63%
  Population Fragmented Nuclei (%): 19%
  Population Hoechst High Intensity Objects (%): 19%
  Population Membrane Permeable-Phenotype (%): 3%
  Population Mitochondria Different-Phenotype (%): 96%
  Population Mitotic Cells (%): 36%
  Population Normal (%): 80%
  Population Pyknosed Nuclei (%): 54%
  Population Tubulin-Different-Phenotype (%): 83%
  Total Cell Count: 391
[6]
  Population Apoptotic (%): 66%
  Population Fragmented Nuclei (%): 4%
  Population Healthy Nuclei (%): 26%
  Population Hoechst High Intensity Objects (%): 3%
  Population Membrane Permeable-Phenotype (%): 5%
  Population Mitochondria Different-Phenotype (%): 92%
  Population Mitotic Cells (%): 33%
  Population Normal (%): 96%
  Population Pyknosed Nuclei (%): 69%
  Population Tubulin-Different-Phenotype (%): 75%
  Total Cell Count: 204
[7]
  Population Apoptotic (%): 91%
  Population Fragmented Nuclei (%): 15%
  Population Healthy Nuclei (%): 4%
  Population Hoechst High Intensity Objects (%): 19%
  Population Membrane Permeable-Phenotype (%): 0%
  Population Mitochondria Different-Phenotype (%): 100%
  Population Mitotic Cells (%): 8%
  Population Normal (%): 80%
  Population Pyknosed Nuclei (%): 80%
  Population Tubulin-Different-Phenotype (%): 37%
  Total Cell Count: 206
[8]
  Population Apoptotic (%): 93%
  Population Fragmented Nuclei (%): 6%
  Population Healthy Nuclei (%): 18%
  Population Hoechst High Intensity Objects (%): 11%
  Population Mitochondria Different-Phenotype (%): 97%
  Population Mitotic Cells (%): 6%
  Population Normal (%): 88%
  Population Pyknosed Nuclei (%): 74%
  Population Tubulin-Different-Phenotype (%): 21%
  Total Cell Count: 222
[9]
  Population Apoptotic (%): 64%
  Population Fragmented Nuclei (%): 22%
  Population Healthy Nuclei (%): 31%
  Population Hoechst High Intensity Objects (%): 20%
  Population Mitochondria Different-Phenotype (%): 91%
  Population Mitotic Cells (%): 35%
  Population Normal (%): 79%
  Population Pyknosed Nuclei (%): 46%
  Population Tubulin-Different-Phenotype (%): 65%
  Total Cell Count: 400
[10]
  Population Apoptotic (%): 58%
  Population Fragmented Nuclei (%): 8%
  Population Healthy Nuclei (%): 48%
  Population Hoechst High Intensity Objects (%): 5%
  Population Membrane Permeable-Phenotype (%): 0%
  Population Mitochondria Different-Phenotype (%): 72%
  Population Mitotic Cells (%): 41%
  Population Normal (%): 94%
  Population Pyknosed Nuclei (%): 43%
  Population Tubulin-Different-Phenotype (%): 63%
  Total Cell Count: 239
[11]
  Population Apoptotic (%): 90%
  Population Fragmented Nuclei (%): 23%
  Population Healthy Nuclei (%): 2%
  Population Hoechst High Intensity Objects (%): 20%
  Population Membrane Permeable-Phenotype (%): 0%
  Population Mitotic Cells (%): 9%
  Population Normal (%): 79%
  Population Pyknosed Nuclei (%): 74%
  Population Tubulin-Different-Phenotype (%): 75%
  Total Cell Count: 233
[12]
  Population Apoptotic (%): 98%
  Population Fragmented Nuclei (%): 13%
  Population Healthy Nuclei (%): 11%
  Population Hoechst High Intensity Objects (%): 10%
  Population Membrane Permeable-Phenotype (%): 5%
  Population Mitochondria Different-Phenotype (%): 100%
  Population Mitotic Cells (%): 1%
  Population Normal (%): 90%
  Population Pyknosed Nuclei (%): 75%
  Population Tubulin-Different-Phenotype (%): 50%
  Total Cell Count: 200
